From ChEMBL document CHEMBL4689842, “EUbOPEN Chemogenomics Library wave 1” (2021)

Tested on: Fibroblast
Test: Multiplex assay against human fibroblast
Format: toxicity, cell-based
Method in brief: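 On a CQ1 microscope at 37°C and 5% CO2, live cells were imaged after compound addition. They had been stained at seeding with Hoechst33342, BioTracker Green Microtubule Cytoskeleton Dye, MitoTracker Red and Annexin V Alexa Fluor 680. CellPathfinder machine-learning gating assigned cells to Hoechst high-intensity objects or normal cells, normal cells to healthy, pyknosed or fragmented nuclei, and pyknosed cells to mitotic or apoptotic. Tubulin, mitochondrial-mass and membrane-permeability phenotypes are per cents of healthy-nucleus cells.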

[1] = 12 h, 1 µM, compound concentration 1 uM, replicate 1
[2] = 12 h, 1 µM, compound concentration 1 uM, replicate 2
[3] = 12 h, 10 µM, compound concentration 10 uM, replicate 1
[4] = 12 h, 10 µM, compound concentration 10 uM, replicate 2
[5] = 24 h, 1 µM, compound concentration 1 uM, replicate 1
[6] = 24 h, 1 µM, compound concentration 1 uM, replicate 2
[7] = 24 h, 10 µM, compound concentration 10 uM, replicate 1
[8] = 24 h, 10 µM, compound concentration 10 uM, replicate 2
[9] = 48 h, 1 µM, compound concentration 1 uM, replicate 1
[10] = 48 h, 1 µM, compound concentration 1 uM, replicate 2
[11] = 48 h, 10 µM, compound concentration 10 uM, replicate 1
[12] = 48 h, 10 µM, compound concentration 10 uM, replicate 2

## C=CC(=O)Nc1cccc(C(=O)Nc2ccc(Nc3cc(-c4[nH]c(SC)nc4C)ccn3)cc2)c1
[1]
  Population Apoptotic (%): 69%
  Population Fragmented Nuclei (%): 23%
  Population Healthy Nuclei (%): 43%
  Population Hoechst High Intensity Objects (%): 11%
  Population Membrane Permeable-Phenotype (%): 28%
  Population Mitochondria Different-Phenotype (%): 8%
  Population Mitotic Cells (%): 30%
  Population Normal (%): 88%
  Population Pyknosed Nuclei (%): 33%
  Population Tubulin-Different-Phenotype (%): 36%
  Total Cell Count: 131
[2]
  Population Apoptotic (%): 0%
  Population Fragmented Nuclei (%): 2%
  Population Healthy Nuclei (%): 94%
  Population Hoechst High Intensity Objects (%): 14%
  Population Membrane Permeable-Phenotype (%): 0%
  Population Mitochondria Different-Phenotype (%): 7%
  Population Mitotic Cells (%): 100%
  Population Normal (%): 85%
  Population Pyknosed Nuclei (%): 2%
  Population Tubulin-Different-Phenotype (%): 23%
  Total Cell Count: 112
[3]
  Population Apoptotic (%): 50%
  Population Fragmented Nuclei (%): 27%
  Population Healthy Nuclei (%): 50%
  Population Hoechst High Intensity Objects (%): 19%
  Population Membrane Permeable-Phenotype (%): 18%
  Population Mitochondria Different-Phenotype (%): 13%
  Population Mitotic Cells (%): 50%
  Population Normal (%): 80%
  Population Pyknosed Nuclei (%): 22%
  Population Tubulin-Different-Phenotype (%): 29%
  Total Cell Count: 109
[4]
  Population Apoptotic (%): 40%
  Population Fragmented Nuclei (%): 6%
  Population Healthy Nuclei (%): 83%
  Population Hoechst High Intensity Objects (%): 18%
  Population Membrane Permeable-Phenotype (%): 7%
  Population Mitochondria Different-Phenotype (%): 12%
  Population Mitotic Cells (%): 60%
  Population Normal (%): 81%
  Population Pyknosed Nuclei (%): 10%
  Population Tubulin-Different-Phenotype (%): 12%
  Total Cell Count: 78
[5]
  Population Apoptotic (%): 60%
  Population Fragmented Nuclei (%): 20%
  Population Healthy Nuclei (%): 55%
  Population Hoechst High Intensity Objects (%): 13%
  Population Membrane Permeable-Phenotype (%): 29%
  Population Mitochondria Different-Phenotype (%): 3%
  Population Mitotic Cells (%): 39%
  Population Normal (%): 86%
  Population Pyknosed Nuclei (%): 24%
  Population Tubulin-Different-Phenotype (%): 34%
  Total Cell Count: 134
[6]
  Population Apoptotic (%): 37%
  Population Fragmented Nuclei (%): 3%
  Population Healthy Nuclei (%): 87%
  Population Hoechst High Intensity Objects (%): 4%
  Population Membrane Permeable-Phenotype (%): 2%
  Population Mitochondria Different-Phenotype (%): 10%
  Population Mitotic Cells (%): 62%
  Population Normal (%): 95%
  Population Pyknosed Nuclei (%): 8%
  Population Tubulin-Different-Phenotype (%): 25%
  Total Cell Count: 122
[7]
  Population Apoptotic (%): 30%
  Population Fragmented Nuclei (%): 32%
  Population Healthy Nuclei (%): 43%
  Population Hoechst High Intensity Objects (%): 13%
  Population Membrane Permeable-Phenotype (%): 20%
  Population Mitochondria Different-Phenotype (%): 4%
  Population Mitotic Cells (%): 69%
  Population Normal (%): 86%
  Population Pyknosed Nuclei (%): 23%
  Population Tubulin-Different-Phenotype (%): 30%
  Total Cell Count: 113
[8]
  Population Apoptotic (%): 40%
  Population Fragmented Nuclei (%): 5%
  Population Healthy Nuclei (%): 85%
  Population Hoechst High Intensity Objects (%): 11%
  Population Membrane Permeable-Phenotype (%): 8%
  Population Mitochondria Different-Phenotype (%): 14%
  Population Mitotic Cells (%): 60%
  Population Normal (%): 88%
  Population Pyknosed Nuclei (%): 9%
  Population Tubulin-Different-Phenotype (%): 12%
  Total Cell Count: 95
[9]
  Population Apoptotic (%): 62%
  Population Fragmented Nuclei (%): 25%
  Population Healthy Nuclei (%): 50%
  Population Hoechst High Intensity Objects (%): 11%
  Population Membrane Permeable-Phenotype (%): 34%
  Population Mitochondria Different-Phenotype (%): 3%
  Population Mitotic Cells (%): 37%
  Population Normal (%): 88%
  Population Pyknosed Nuclei (%): 23%
  Population Tubulin-Different-Phenotype (%): 25%
  Total Cell Count: 129
[10]
  Population Apoptotic (%): 100%
  Population Fragmented Nuclei (%): 36%
  Population Healthy Nuclei (%): 61%
  Population Hoechst High Intensity Objects (%): 17%
  Population Membrane Permeable-Phenotype (%): 28%
  Population Mitochondria Different-Phenotype (%): 2%
  Population Mitotic Cells (%): 0%
  Population Normal (%): 82%
  Population Pyknosed Nuclei (%): 1%
  Population Tubulin-Different-Phenotype (%): 20%
  Total Cell Count: 69
[11]
  Population Apoptotic (%): 43%
  Population Fragmented Nuclei (%): 37%
  Population Healthy Nuclei (%): 47%
  Population Hoechst High Intensity Objects (%): 12%
  Population Membrane Permeable-Phenotype (%): 11%
  Population Mitochondria Different-Phenotype (%): 0%
  Population Mitotic Cells (%): 56%
  Population Normal (%): 87%
  Population Pyknosed Nuclei (%): 14%
  Population Tubulin-Different-Phenotype (%): 23%
  Total Cell Count: 123
[12]
  Population Apoptotic (%): 100%
  Population Fragmented Nuclei (%): 36%
  Population Healthy Nuclei (%): 57%
  Population Hoechst High Intensity Objects (%): 13%
  Population Membrane Permeable-Phenotype (%): 20%
  Population Mitochondria Different-Phenotype (%): 3%
  Population Mitotic Cells (%): 0%
  Population Normal (%): 86%
  Population Pyknosed Nuclei (%): 5%
  Population Tubulin-Different-Phenotype (%): 27%
  Total Cell Count: 118
